16 molecules from PubChem BioAssay AID504831 (Southern Research Specialized Biocontainment Screening …, 2011) can be followed below.

The test system of this assay is Bladder 5637 cells viability, CellTiter-Glo, 72 h. The assay can be described thus: viability of human bladder carcinoma cells – cell-based, set 3, cytotoxicity control for bacterial capsule biogenesis inhibitors, dose response (AID 504831). The method in brief:
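Test system: human bladder carcinoma 5637 cell line; Compound dosing: Eight-concentration series, 300 µM down to 2.3 µM; Times: 72 h compound exposure of cells; Technique: CellTiter-Glo luminescence viability measurement; Read-out: CC50 from dose-response fit, viability versus mean cell-only control; Benchmarks: Hyamine positive control, untreated cell control.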
As to `COC(=O)c1sc(-c2ccccc2)cc1NC(=O)c1c(F)cccc1F`, the CC50 (commonly the concentration at which the toxic effect on the cells reaches its halfway point) was 10.4 µM. The figure for `O=C(Nc1cc(-c2ccccc2)sc1C(=O)O)c1ccc(Br)o1` is 104 µM; for `CCOc1ccc(-c2cc(NC(=O)c3cccc(Cl)c3)c(C(=O)O)s2)cc1` it is 83.9 µM. Regarding `O=C(Nc1cc(-c2ccccc2)sc1C(=O)O)c1ccc2c(c1)OCCO2`, the CC50 was 82.1 µM. Turning to `O=C(Nc1cc(-c2ccccc2)sc1C(=O)O)c1cccs1`, the CC50 was 89.3 µM.

As to `O=C(Nc1cc(-c2ccccc2)sc1C(=O)O)c1cc2ccccc2o1`, the CC50 was 167 µM.

Regarding `O=C(Nc1cc(-c2ccccc2)sc1C(=O)O)c1cccc(Cl)c1`, the CC50 is 52.6 µM.

In the case of `O=C(Nc1cc(-c2ccccc2)sc1C(=O)O)c1cc(Cl)c2c(c1)OCCO2`, the CC50 is 242 µM. Turning to `O=C(O)c1sc(-c2ccccc2)cc1NC(=O)C1CCCCC1`, the CC50 was 115 µM. Under `Cc1ccc(C(=O)Nc2cc(-c3ccccc3)sc2C(=O)O)s1` stands 63.6 µM; under `O=C(Nc1cc(-c2ccccc2)sc1C(=O)O)c1cccc(F)c1`, 76.9 µM; under `CCOc1ccc(-c2cc(NC(=O)c3ccc(OC)c(OC)c3)c(C(=O)O)s2)cc1`, 82.8 µM. Under `Cc1c(C(=O)Nc2cc(-c3ccccc3)sc2C(=O)O)oc2ccccc12` stands 48.7 µM; under `O=C(O)c1sc(-c2ccccc2)cc1NC(=O)C1CCCC1`, 169 µM.

Take `Cc1onc(-c2ccccc2)c1C(=O)Nc1cc(-c2ccccc2)sc1C(=O)O`: the CC50 was 52.6 µM. Under `O=C(Nc1cc(-c2ccccc2)sc1C(=O)O)c1ccc(Cl)s1` stands 71.5 µM.
